Measured values reported in ChEMBL document CHEMBL1165856, “Naftifine-analogues as anti-Trypanosoma cruzi agents” (Eur J Med Chem, 2010).
Values after ≈ are worked out from the molar mass of the structure shown.

Experiments:
Trypanosoma cruzi [1] = test: Antitrypanosomal activity against Trypanosoma cruzi Tulahuen 2; format: functional; conditions: read-out: ID50 (the source's name)
In short: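 Epimastigotes were grown at 28 °C in BHI-tryptose with 5% FBS. Stationary-phase parasites are inoculated at 8 × 10⁶ cells/mL into medium containing increasing drug concentrations from DMSO stock (final DMSO ≤0.4%; vehicle control). Growth is followed by A600. ID50 is the concentration that halves the day-5 absorbance ratio relative to control.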

[2] = Cytotoxicity against mouse J774 cells after 48 hrs by MTT assay; format: cell-based; conditions: read-out: ID50
In short: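 J-774 macrophages were seeded at 1 × 10⁵ cells/well in RPMI 1640 with 20% heat-inactivated FCS and left to attach for 48 h at 37 °C in 5% CO₂. Cells were then exposed to compounds for 48 h. MTT was added at 0.4 mg/mL final, formazan was dissolved in DMSO, and A595 was read. ID50 is the concentration cutting control absorbance by 50%, averaged over three experiments.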

[3] = Selectivity index, ratio of ID50 for mouse J774 cells to ID50 for Trypanosoma cruzi Tulahuen 2; format: toxicity, cell-based; conditions: J774 cells versus Trypanosoma cruzi Tulahuen 2
In short: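 Selectivity index is the ID50 in J-774 macrophages (48 h MTT) divided by the ID50 against Tulahuen 2 epimastigotes (day-5 A600 growth).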

Trypanosoma cruzi [4] = test: Antitrypanosomal activity against Trypanosoma cruzi Tulahuen 2 at 25 uM; format: functional
In short: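 Tulahuen 2 epimastigotes (8 × 10⁶ cells/mL, 28 °C, BHI-tryptose with 5% FBS) were exposed to a single drug concentration, with final DMSO ≤0.4% and a vehicle control. Percent growth inhibition = {1 − [(Ap − A0p)/(Ac − A0c)]} × 100, using A600 of drug and control cultures at day 0 and day 5.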

Candida albicans = test: Antifungal activity against Candida albicans ATCC 10231 after 48 hrs; format: functional; conditions: ATCC 10231, 48 h
In short: (§1)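 CLSI M27-A2 broth microdilution in RPMI 1640 buffered to pH 7.0 with MOPS. Inoculum is 10³ CFU/mL from Sabouraud-grown yeasts. Compound is two-fold serially diluted, final DMSO ≤1%. Incubated at 35 °C in a moist, dark chamber and read visually at 48 h. MIC is the lowest concentration giving total growth inhibition.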

Candida tropicalis = test: Antifungal activity against Candida tropicalis C 131 2000 after 48 hrs; format: functional; conditions: Candida tropicalis, C 131 2000, 48 h; read-out: MIC; in short: as §1
Saccharomyces cerevisiae = test: Antifungal activity against Saccharomyces cerevisiae ATCC 9763 after 48 hrs; format: functional; conditions: ATCC 9763, 48 h; in short: as §1
Cryptococcus neoformans = test: Antifungal activity against Cryptococcus neoformans ATCC 32264 after 48 hrs; format: functional; conditions: Cryptococcus neoformans, ATCC 32264, 48 h; read-out: MIC; in short: as §1
Aspergillus fumigatus = test: Antifungal activity against Aspergillus fumigatus ATCC 26934 after 48 hrs; format: functional; conditions: ATCC 26934, 48 h
In short: (§2)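 Aspergillus spp. were tested by CLSI M38-A broth microdilution in RPMI 1640 with MOPS at pH 7.0. Spore inoculum is 10³ CFU/mL, with two-fold compound dilutions and final DMSO ≤1%. Incubated at 35 °C in a moist, dark chamber. MIC is read visually as total growth inhibition, at a time set by growth of the control fungus.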

Aspergillus flavus = test: Antifungal activity against Aspergillus flavus ATCC 9170 after 48 hrs; format: functional; conditions: ATCC 9170, 48 h; in short: as §2
Aspergillus niger = test: Antifungal activity against Aspergillus niger ATCC 9029 after 48 hrs; format: functional; conditions: ATCC 9029, 48 h; in short: as §2
Nannizzia gypsea = test: Antifungal activity against Microsporum gypseum C 115 after 48 hrs; format: functional; conditions: C 115, 48 h
In short: (§3)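 Dermatophytes were tested by CLSI M38-A microdilution in MOPS-buffered RPMI 1640 at pH 7.0. Inoculum is 10³ CFU/mL, with two-fold serial compound dilutions and final DMSO ≤1%. Trays are kept at 28–30 °C in a moist, dark chamber. MIC is the lowest concentration with total growth inhibition, read visually when control growth allows.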

Trichophyton rubrum = test: Antifungal activity against Trichophyton rubrum C 113 after 48 hrs; format: functional; conditions: C 113, 48 h; in short: as §3
[5] = tested on: Trichophyton mentagrophytes; test: Antifungal activity against Trichophyton mentagrophytes ATCC 9972 after 48 hrs; format: functional; conditions: ATCC 9972, 48 h; in short: as §3

With CN(C/C=C/c1ccccc1)Cc1ccc2c(c1)=[N+]([O-])C(C)(C)[N+]=2[O-] the IC50 (Trypanosoma cruzi [1]) was 22.7 µM, the CC50 at 48 h [2] was over 400 µM and the selectivity ratio [3] was over 17.6.
Cc1c(C(=O)Nc2ccccc2)[n+]([O-])c2cc(CN(C)C/C=C/c3ccccc3)ccc2[n+]1[O-] gave an inhibition at 25 µM (Trypanosoma cruzi [4]) of 34%.
COc1nn(CCOCCN(C)C/C=C/c2ccccc2)c2ccc([N+](=O)[O-])cc12 showed an IC50 (Trypanosoma cruzi [1]) of 23.1 µM, a CC50 at 48 h [2] of under 100 µM and a selectivity ratio [3] of under 4.3.
CN(C/C=C/c1ccccc1)CCOCCn1nc(OCc2ccccc2)c2cc([N+](=O)[O-])ccc21 gave an IC50 (Trypanosoma cruzi [1]) of 10 µM, a CC50 at 48 h [2] of under 100 µM and a selectivity ratio [3] of under 10.
For CC1(C)[N+]([O-])=c2ccc(CN3CCN(C/C=C/c4ccccc4)CC3)cc2=[N+]1[O-], the IC50 (Trypanosoma cruzi [1]) was 25 µM, the CC50 at 48 h [2] was 109 µM and the selectivity ratio [3] was 4.4.
Compound O=[N+]([O-])c1ccc2c(c1)c(OCc1ccccc1)nn2CCOCCNCCC/C=C/c1ccccc1 has an IC50 (Trypanosoma cruzi [1]) of 4.5 µM, a CC50 at 48 h [2] of under 100 µM and a selectivity ratio [3] of under 22.2.
In the case of C=CCNC(=S)N/N=C/c1ccc2c(c1)[n+]([O-])c(C(=O)Nc1ccccc1)c(-c1ccccc1)[n+]2[O-], the inhibition at 25 µM (Trypanosoma cruzi [4]) is reported as 18%.
In the case of O=[N+]([O-])c1ccc2c(c1)c(OCc1ccccc1)nn2CCOCCN1CCN(C/C=C/c2ccccc2)CC1, the IC50 (Trypanosoma cruzi [1]) is reported as 6.5 µM, the CC50 at 48 h [2] is reported as under 100 µM and the selectivity ratio [3] is reported as under 15.4. It also gave an MIC (Candida albicans) of over 250 µg/mL, an MIC (Candida tropicalis) of over 250 µg/mL and an MIC (Saccharomyces cerevisiae) of over 250 µg/mL. The MIC (Cryptococcus neoformans) was over 250 µg/mL, the MIC (Aspergillus fumigatus) was over 250 µg/mL and the MIC (Aspergillus flavus) was over 250 µg/mL. For the same compound, the MIC (Aspergillus niger) was over 250 µg/mL, the MFC (Nannizzia gypsea) was over 250 µg/mL and the MIC (Nannizzia gypsea) was 125 µg/mL (≈ 231 µM). It also gave an MFC (Trichophyton rubrum) of over 250 µg/mL, an MIC (Trichophyton rubrum) of 125 µg/mL (≈ 231 µM) and an MFC [5] of over 250 µg/mL. For the same compound, the MIC [5] was 125 µg/mL (≈ 231 µM).
With N#Cc1c2ccccc2[n+]([O-])n1CC/C=C\c1ccccc1 the inhibition at 25 µM (Trypanosoma cruzi [4]) was 30%.
Compound C=CCNC(=S)N/N=C/c1ccc2no[n+]([O-])c2c1 has an inhibition at 25 µM (Trypanosoma cruzi [4]) of 33%, an MIC (Candida albicans) of over 250 µg/mL and an MIC (Candida tropicalis) of over 250 µg/mL. For the same compound, the MIC (Saccharomyces cerevisiae) was over 250 µg/mL, the MIC (Cryptococcus neoformans) was over 250 µg/mL and the MIC (Aspergillus fumigatus) was over 250 µg/mL. For the same compound, the MIC (Aspergillus flavus) was over 250 µg/mL, the MIC (Aspergillus niger) was over 250 µg/mL and the MIC (Nannizzia gypsea) was over 250 µg/mL. It also gave an MIC (Trichophyton rubrum) of over 250 µg/mL and an MIC [5] of over 250 µg/mL.
Compound C[C@@H]1[C@H](O)[C@@H](C)/C=C/C=C/C=C/C=C/C=C/C=C/C=C/[C@H](O[C@@H]2O[C@H](C)[C@@H](O)[C@H](N)[C@@H]2O)C[C@@H]2O[C@](O)(C[C@@H](O)C[C@@H](O)[C@H](O)CC[C@@H](O)C[C@@H](O)CC(=O)O[C@H]1C)C[C@H](O)[C@H]2C(=O)O [AMPHOTERICIN B] has an MIC (Candida albicans) of 0.78 µg/mL (≈ 0.844 µM), an MIC (Candida tropicalis) of 1.56 µg/mL (≈ 1.69 µM) and an MIC (Saccharomyces cerevisiae) of 0.5 µg/mL (≈ 0.541 µM). The MIC (Cryptococcus neoformans) was 0.25 µg/mL (≈ 0.271 µM), the MIC (Aspergillus fumigatus) was 0.5 µg/mL (≈ 0.541 µM) and the MIC (Aspergillus flavus) was 0.5 µg/mL (≈ 0.541 µM). It also gave an MIC (Aspergillus niger) of 0.5 µg/mL (≈ 0.541 µM), an MIC (Nannizzia gypsea) of 0.125 µg/mL (≈ 0.135 µM) and an MIC (Trichophyton rubrum) of 0.075 µg/mL (≈ 0.0812 µM). It also gave an MIC [5] of 0.075 µg/mL (≈ 0.0812 µM).
With CC(=O)N1CCN(c2ccc(OCC3COC(Cn4ccnc4)(c4ccc(Cl)cc4Cl)O3)cc2)CC1 (stereo not given) [KETOCONAZOLE] the CC50 at 48 h [2] was 339 µM, the selectivity ratio [3] was 19.9 and the MIC (Candida albicans) was 0.5 µg/mL (≈ 0.941 µM). The MIC (Candida tropicalis) was 0.5 µg/mL (≈ 0.941 µM), the MIC (Saccharomyces cerevisiae) was 0.5 µg/mL (≈ 0.941 µM) and the MIC (Cryptococcus neoformans) was 0.25 µg/mL (≈ 0.47 µM). It also gave an MIC (Aspergillus fumigatus) of 0.125 µg/mL (≈ 0.235 µM), an MIC (Aspergillus flavus) of 0.5 µg/mL (≈ 0.941 µM) and an MIC (Aspergillus niger) of 0.25 µg/mL (≈ 0.47 µM). It also gave an MIC (Nannizzia gypsea) of 0.05 µg/mL (≈ 0.0941 µM), an MIC (Trichophyton rubrum) of 0.025 µg/mL (≈ 0.047 µM) and an MIC [5] of 0.025 µg/mL (≈ 0.047 µM).
For CC1CS(=O)(=O)CCN1/N=C/c1ccc([N+](=O)[O-])o1 (stereo not given) [NIFURTIMOX], the selectivity ratio [3] was over 33.3.
In the case of CN(C/C=C/C#CC(C)(C)C)Cc1cccc2ccccc12 [TERBINAFINE], the CC50 at 48 h [2] is reported as under 100 µM, the selectivity ratio [3] is reported as under 10 and the MIC (Candida albicans) is reported as 1.56 µg/mL (≈ 5.35 µM). The MIC (Candida tropicalis) was 1.56 µg/mL (≈ 5.35 µM), the MIC (Saccharomyces cerevisiae) was 3.12 µg/mL (≈ 10.7 µM) and the MIC (Cryptococcus neoformans) was 0.39 µg/mL (≈ 1.34 µM). It also gave an MIC (Aspergillus fumigatus) of 0.78 µg/mL (≈ 2.68 µM), an MIC (Aspergillus flavus) of 0.78 µg/mL (≈ 2.68 µM) and an MIC (Aspergillus niger) of 1.56 µg/mL (≈ 5.35 µM). For the same compound, the MIC (Nannizzia gypsea) was 0.04 µg/mL (≈ 0.137 µM), the MIC (Trichophyton rubrum) was 0.01 µg/mL (≈ 0.0343 µM) and the MIC [5] was 0.025 µg/mL (≈ 0.0858 µM).
